Screening data as filed in PubChem.
Yeast lifespan up – yeast lifespan extension; S. cerevisiae growth with nicotinamide, OD615; deaD strain in restrictive glucose medium; inhibition of the nicotinamide effect, % at 10 µM; actives 0.68% (n = 130,000); AID 775;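 active means inhibition above a set limit, placed 3 SD over the median of all compounds, cut at about 26% in these data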
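Material: Modified budding yeast, DeaD strain | Medium: Restrictive glucose medium | Probe or stimulus: 1.5 mM nicotinamide | Dosing: Single dose 10 µM compound, 0.25% DMSO | Times: 48 h at 30 °C | Technique: OD615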
BB579 growth dn – reduces growth of yeast BB579 in restrictive medium; S. cerevisiae BB579 growth, OD615, 48 h; inhibition, % at 10 µM; actives 0.51% (n = 140,000); AID 804;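 active means inhibition above a set limit, 3 SD over the mean compound inhibition, cut at about 44% in these data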
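Test system: DeaD yeast strain BB579 / Buffer or medium: restrictive glucose-based CSMM-D medium / Doses: single 10 µM dose / Schedule: 4 h cell preincubation, 48 h compound exposure, 30 °C humidified / Technique: culture absorbance at 615 nm / Controls: amphotericin B positive control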
S1P3 antagonist – S1P3 (human) receptor antagonism; Q99500; CHO S1P3 NFAT-BLA reporter, FRET fluorescence, antagonist mode; inhibition, % at 4.98 µM; actives 0.27% (n = 170,000);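 active means inhibition above the plate cutoff, the mean inhibition of test wells on that plate plus 3 SD, cut at about 28% in these data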;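 further: cells challenged with S1P at its EC80 of 0.8 µM; blue over green emission ratio from cleaved BLA substrate after 4 h stimulation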
Target sequence (Q99500 whole entry, looked up): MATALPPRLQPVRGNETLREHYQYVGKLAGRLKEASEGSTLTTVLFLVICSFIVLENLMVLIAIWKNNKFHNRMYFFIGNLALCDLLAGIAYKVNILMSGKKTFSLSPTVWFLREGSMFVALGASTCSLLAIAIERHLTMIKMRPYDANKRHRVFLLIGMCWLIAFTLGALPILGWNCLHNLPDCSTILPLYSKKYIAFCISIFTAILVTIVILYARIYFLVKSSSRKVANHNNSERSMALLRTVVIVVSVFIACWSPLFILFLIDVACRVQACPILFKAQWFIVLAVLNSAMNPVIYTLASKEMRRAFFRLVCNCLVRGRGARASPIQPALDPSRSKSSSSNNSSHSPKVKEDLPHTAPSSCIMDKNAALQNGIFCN
Hits are given with their value. Sampled rows, rich in hits. Any-hit rate of the full collection: about 0.98%.

What do the screens show for `CCC(C)(C)n1nnnc1C(c1cc2cccc(C)c2[nH]c1=O)N1CCCC1` (stereo unspecified)?
Yeast lifespan up: 36; BB579 growth dn: inactive; S1P3 antagonist: inactive

Results for Cc1cccc(C(=O)O/N=C/c2c(N3CCOCC3)n(C)c3ccccc23)c1 ?
Yeast lifespan up: inactive; BB579 growth dn: 53

How did COc1cccc(C2CCCCN(C)C2=O)c1 (stereo unspecified) do in these assays?
S1P3 antagonist: inactive

Results for N/C(=N\OC(=O)c1ccc(Cl)cc1Cl)c1ccc(Cl)cc1 ?
Yeast lifespan up: inactive; BB579 growth dn: inactive

How did CCCc1nnc(NC(=O)CCC(=O)NCCc2ccc(OC)c(OC)c2)s1 do in these assays?
Yeast lifespan up: inactive; BB579 growth dn: inactive; S1P3 antagonist: inactive

Results for Cc1ccc(OC/C(O)=C(\C#N)c2nc3ccccc3s2)cc1 ?
Yeast lifespan up: 28; BB579 growth dn: inactive; S1P3 antagonist: inactive

What do the screens show for `COc1ccc(OC)c2sc(N3CCN(c4ccccc4)CC3)nc12`?
S1P3 antagonist: inactive

What do the screens show for `O=C(N/N=C/C(Br)=C/c1ccccc1)c1cccs1`?
S1P3 antagonist: inactive

How did CCN(CC)S(=O)(=O)c1ccc(NC(=O)CSc2cccc[n+]2[O-])cc1 do in these assays?
Yeast lifespan up: inactive; BB579 growth dn: 65

Results for Clc1ccc2nc(CSc3nnc4ccccn34)cn2c1 ?
Yeast lifespan up: inactive; BB579 growth dn: inactive

What do the screens show for `CC(C)C12CN3CC(C(C)C)(CN(C1)C3(C)C)C2=O`?
S1P3 antagonist: inactive

What do the screens show for `Cc1ccc(S(=O)(=O)Nc2ccccc2/C=N/c2nc3ccccc3n2C(C)C)cc1`?
Yeast lifespan up: 53; BB579 growth dn: inactive; S1P3 antagonist: inactive

How did O=c1c(-c2nc3ccccc3s2)cccn1Cc1ccc(Cl)cc1 do in these assays?
Yeast lifespan up: inactive; BB579 growth dn: inactive

How did CS(=O)(=O)c1ccc(Sc2nc3ccccc3[nH]2)c([N+](=O)[O-])c1 do in these assays?
Yeast lifespan up: inactive; BB579 growth dn: inactive

How did O=C(Oc1ccc2[nH]cc(CCN3C(=O)c4ccccc4C3=O)c2c1)c1ccco1 do in these assays?
Yeast lifespan up: inactive; BB579 growth dn: inactive; S1P3 antagonist: inactive

Results for COCCCNC(=O)c1ccccc1NS(=O)(=O)c1ccc(C)cc1 ?
Yeast lifespan up: inactive; BB579 growth dn: inactive; S1P3 antagonist: inactive

How did Cn1c(Cl)c(/C=N/OC(=O)c2ccccc2Cl)c2ccccc21 do in these assays?
Yeast lifespan up: inactive; BB579 growth dn: inactive

How did Cc1cccc(/C(N)=N/OC(=O)c2ccc(Cl)cc2Cl)c1 do in these assays?
Yeast lifespan up: inactive; BB579 growth dn: inactive; S1P3 antagonist: inactive

What do the screens show for `COc1ccccc1NC(=O)Cn1nc(C(F)(F)F)c2c1CCCC2`?
Yeast lifespan up: inactive; BB579 growth dn: inactive; S1P3 antagonist: inactive

What do the screens show for `CCOc1ccc(C(=O)SC2=NCCS2)cc1`?
Yeast lifespan up: 52; BB579 growth dn: inactive

What do the screens show for `COc1ccc(C2CC(c3cccs3)=NN2C(=S)Nc2ccccc2)cc1OC` (stereo unspecified)?
Yeast lifespan up: inactive; BB579 growth dn: inactive; S1P3 antagonist: inactive

What do the screens show for `O=c1oc2ccccc2cc1-c1cn2ccccc2n1`?
S1P3 antagonist: inactive

Results for Cc1ccc(C(=O)CC2(O)C(=O)N(C)c3ccccc32)s1 (stereo unspecified) ?
S1P3 antagonist: inactive

Results for O=C1c2cccc3c(N4CCCCC4)ccc(c23)C(=O)N1CCO ?
Yeast lifespan up: inactive; BB579 growth dn: inactive

What do the screens show for `Nc1c(-c2ccccc2)nc(Cl)nc1-c1ccccc1`?
Yeast lifespan up: inactive; BB579 growth dn: inactive

How did Cc1ccc(C(=O)OCC(=O)Nc2ccc3[nH]c(=O)[nH]c3c2)cc1[N+](=O)[O-] do in these assays?
S1P3 antagonist: inactive

How did CC(C)(C)c1cc(C(=O)NN)n(Cc2ccc(F)cc2)n1 do in these assays?
S1P3 antagonist: inactive

How did CNC(=S)N1CCC(NC(=O)C23CC4CC(CC(C4)C2)C3)CC1 do in these assays?
S1P3 antagonist: inactive

Results for O=C(N/N=C/c1ccccc1)c1c(O)c2ccccc2[nH]c1=O ?
Yeast lifespan up: 59; BB579 growth dn: inactive; S1P3 antagonist: inactive

How did Cc1cc(=O)oc2cc(OC(=O)c3nn(C(C)C)c(=O)c4ccccc34)ccc12 do in these assays?
Yeast lifespan up: inactive; BB579 growth dn: inactive; S1P3 antagonist: inactive

What do the screens show for `CCCCCCNC(=O)c1c(O)c2cccc3c2n(c1=O)CCC3`?
Yeast lifespan up: inactive; BB579 growth dn: inactive; S1P3 antagonist: inactive

Results for CCCCn1c(/N=C/c2ccccc2NS(=O)(=O)c2ccc(C)cc2)nc2ccccc21 ?
Yeast lifespan up: 68; BB579 growth dn: inactive; S1P3 antagonist: inactive

Results for CCOC(=O)c1ccccc1N1C(=O)CSC1=S ?
Yeast lifespan up: 37; BB579 growth dn: inactive

What do the screens show for `CCCCCCn1c(=O)c(C(=O)N/N=C/c2cccc(F)c2)c(O)c2ccccc21`?
S1P3 antagonist: inactive

Results for CSCCC(NS(=O)(=O)c1ccc(Cl)cc1)C(=O)OCC(=O)N(C(C)C)C(C)C (stereo unspecified) ?
Yeast lifespan up: inactive; BB579 growth dn: inactive

What do the screens show for `CC1CCCN(CCOCCSc2ccccc2)C1` (stereo unspecified)?
Yeast lifespan up: inactive; BB579 growth dn: inactive; S1P3 antagonist: inactive

What do the screens show for `O=C(C1=C(O)/C(=C/c2ccc(O)cc2)CCC1)C(F)(F)F`?
BB579 growth dn: 100

What do the screens show for `O=C(O)c1cc2c(s1)-c1ccccc1OC2`?
Yeast lifespan up: inactive; BB579 growth dn: inactive

Results for c1csc(Cn2nnnc2CN2CCN(c3nc4ccccc4s3)CC2)c1 ?
Yeast lifespan up: inactive; BB579 growth dn: inactive; S1P3 antagonist: inactive

What do the screens show for `Cc1cc(C(=O)Nc2ccc3c(c2)OCCO3)c(C)o1`?
Yeast lifespan up: inactive; BB579 growth dn: inactive; S1P3 antagonist: inactive

What do the screens show for `O=C(c1cc2c(ccc3ccccc32)oc1=O)N1CCCC1`?
Yeast lifespan up: inactive; BB579 growth dn: inactive

What do the screens show for `O=C(O)c1cc2c(s1)-c1ccccc1CC2`?
Yeast lifespan up: inactive; BB579 growth dn: 45; S1P3 antagonist: inactive

How did COC(=O)Cn1c2ccccc2c2nc(C)sc21 do in these assays?
Yeast lifespan up: inactive; BB579 growth dn: 49; S1P3 antagonist: inactive

How did COc1ccc(CNC(=O)C2CCN(S(=O)(=O)N3CCC4(CC3)OCCO4)CC2)c(OC)c1 do in these assays?
Yeast lifespan up: inactive; BB579 growth dn: inactive; S1P3 antagonist: inactive

How did CCCCCCCC#Cc1ccccc1/C=N/S(=O)c1ccc(C)cc1 (stereo unspecified) do in these assays?
Yeast lifespan up: 36; BB579 growth dn: inactive; S1P3 antagonist: inactive

What do the screens show for `Cc1ccc(C)c(NCc2ccccc2CO)c1`?
S1P3 antagonist: inactive

How did COc1ccc(CNC(=O)c2c(O)c3cccc4c3n(c2=O)CCC4)cc1 do in these assays?
Yeast lifespan up: 34; BB579 growth dn: inactive; S1P3 antagonist: inactive

Results for CCC1C(c2ccccc2)N(C)C(c2ccccc2)CC1(O)c1ccccc1 (stereo unspecified) ?
S1P3 antagonist: inactive

What do the screens show for `Cc1ccc2[nH]c3c(c2c1)CC/C(=C/c1ccccc1)C3=O`?
Yeast lifespan up: 81; BB579 growth dn: inactive

Results for Cc1nn(C)c2ncc(C(=O)c3cc(F)ccc3O)cc12 ?
Yeast lifespan up: inactive; BB579 growth dn: inactive

How did CN(C(=O)COC(=O)c1cc(S(=O)(=O)N2CCCCC2)ccc1N1CCOCC1)C1CCS(=O)(=O)C1 (stereo unspecified) do in these assays?
S1P3 antagonist: inactive
